Assay [1] concerns Plasmodium berghei. Nature of the assay: Antimalarial activity against Plasmodium berghei infected in mouse assessed as change in mean survival time at 20 mg/kg, sc administered as single dose 72 hrs after parasite infection (reference value: 6.1 days). It is filed as functional. Particulars: route subcutaneous.
The subject of assay [2] is Plasmodium berghei. The experiment in a line: Antimalarial activity against Plasmodium berghei infected in mouse assessed as change in mean survival time at 80 mg/kg, sc administered as single dose 72 hrs after parasite infection (reference value: 6.1 days). Type of assay: functional. Particulars: route subcutaneous.
The test system of assay [3] is Plasmodium berghei. The experiment in a line: Antimalarial activity against Plasmodium berghei infected in mouse assessed as change in mean survival time at 40 mg/kg, sc administered as single dose 72 hrs after parasite infection (reference value: 6.1 days). It is filed as functional. The note with it: route subcutaneous.
Assay [4] concerns Plasmodium berghei. The experiment in a line: Antimalarial activity against Plasmodium berghei infected in mouse assessed as change in mean survival time at 640 mg/kg, sc administered as single dose 72 hrs after parasite infection (reference value: 6.1 days). The note with it: route subcutaneous. It is filed as functional.
Assay [5] has as its system Plasmodium berghei. The experiment in a line: Antimalarial activity against Plasmodium berghei infected in mouse assessed as change in mean survival time at 10 mg/kg, sc administered as single dose 72 hrs after parasite infection (reference value: 6.1 days). Type of assay: functional. Particulars: route subcutaneous.
The subject of assay [6] is Plasmodium berghei. Nature of the assay: Antimalarial activity against Plasmodium berghei infected in mouse assessed as curing of parasite infection at 640 mg/kg, sc administered as single dose 72 hrs after parasite infection. Type of assay: functional, organism-based. Details: dose 640 mg/kg.
The test system of assay [7] is Plasmodium berghei. Nature of the assay: Antimalarial activity against sc dosed Plasmodium berghei infected in mouse assessed as dose resulting in mean survival time […]. It is filed as functional. The note with it: read-out: MED.
In assay [8] the test system is Plasmodium berghei. Nature of the assay: Antimalarial activity against Plasmodium berghei infected in mouse assessed as curing of parasite infection at 320 mg/kg, sc administered as single dose 72 hrs after parasite infection. Type of assay: functional, organism-based. Details: dose 320 mg/kg. The method, boiled down: (§1)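 Mice (five per group) infected with P. berghei were given a single subcutaneous dose 72 h after infection. Increase in mean survival time over infected untreated controls was recorded, and an increase of at least 100% counted as activity. The screen was run by Rane Laboratories.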

Assay [9] deals with Plasmodium berghei. The experiment in a line: Antimalarial activity against Plasmodium berghei infected in mouse assessed as curing of parasite infection at 160 mg/kg, sc administered as single dose 72 hrs after parasite infection. Type of assay: functional, organism-based. Details: dose 160 mg/kg. In a few lines:
as §1

Each structure is given as a SMILES string. The source made the active and inactive calls. The calls are words filed in the database; no cut-off is given here.

Consider `Cl.OC(CC1CCCCN1)c1cc(-c2ccc(Cl)cc2)cc2c(Cl)cc(Cl)cc12` (stereo not given), for which the MST is 9.8 days in [1]; 16.6 days in [2]; 11.8 days in assay [3]; 6 days in [4]; 3.6 days in [5].
Regarding `CCCCN(CCCC)CC(O)c1cc(-c2ccc(Cl)cc2)cc2c(Cl)cc(Cl)cc12.Cl` (stereo not given), the MST in [1] came out at 9.5 days; in [3], 10.5 days; in assay [5] it was 7.9 days. Also, the outcome in [6] was Active. Moreover, the minimal effective dose in [7] is 10 mg/kg.
In the case of `Cl.OC(c1cc(-c2ccc(Cl)cc2)nc2c(Cl)cc(Cl)cc12)C1CCCCN1` (stereo not given), the minimal effective dose in assay [7] came out at 5 mg/kg.
For `CC(=O)O.OC(c1cc(-c2ccc(Cl)cc2)cc2c(Cl)cc(Cl)cc12)C1CCCCN1` (stereo not given), the MST worked out at 1.1 days in [1] and 0.5 days in assay [5]. Also, the minimal effective dose in assay [7] was 20 mg/kg.
Regarding `CCCCN(CCCC)CC(O)c1cc(-c2ccc(Cl)cc2)nc2c(Cl)cc(Cl)cc12.Cl` (stereo not given), the minimal effective dose in [7] turned out to be 10 mg/kg.
For `CCCCN(CCCC)CCC(O)c1cc(-c2ccc(Cl)cc2)cc2c(Cl)cc(Cl)cc12.Cl` (stereo not given), the MST in assay [1] turned out to be 12.1 days; in assay [5], 2.9 days. The result in assay [6], in assay [8] and in [9] was Active.

The values are drawn from ChEMBL document CHEMBL3227949, “Antimalarials. 4. Trichloronaphthalene amino alcohols” (1979).
